Calls of active or inactive are those of the source.
Experiments:
Keratinocyte = assay: Effect on actin cytoskeleton in human diabetic primary keratinocytes assessed as formation of cellular protrusions at 10 nM after 2 hrs by rhodamine phalloidin-staining based fluorescence microscopic analysis; assay type: functional
Outline: (§1)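 Subconfluent cells on glass coverslips, collagen type I coated for fibroblasts; keratinocytes starved 2 days before stimulation. Exposure 2 h, then rhodamine-phalloidin staining (1:25 in PBS) and fluorescence microscopy. Controls were DMSO as solvent and PDGF (fibroblasts) or CNF1 (keratinocytes). Where used, p38-MAPK inhibitor LN 950 (100 nM) was added 30 min beforehand.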

Fibroblast [1] = assay: Effect on actin cytoskeleton in human diabetic primary fibroblasts assessed as formation of thin elongated cellular body at 10 nM after 2 hrs by rhodamine phalloidin-staining based fluorescence microscopic analysis; assay type: functional; outline: as §1
Fibroblast [2] = assay: Effect on actin cytoskeleton in human non-diabetic primary fibroblasts assessed as formation of thin elongated cellular body at 10 nM after 2 hrs by rhodamine phalloidin-staining based fluorescence microscopic analysis; assay type: functional; outline: as §1
Fibroblast [3] = assay: Effect on actin cytoskeleton in human non-diabetic primary fibroblasts assessed as formation of thin elongated cellular body at 10 nM after 2 hrs in presence of p-38 MAPK inhibitor LN 950 by rhodamine phalloidin-staining based fluorescence microscopic analysis; assay type: functional; outline: as §1
[4] = biological target: Transforming protein RhoA (Homo sapiens) (UniProt P61586); assay: Activation of RhoA in human diabetic primary keratinocytes at 10 nM after 3 hrs by immunoblot method
Outline: (§2)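 Keratinocytes from a diabetic adult donor; incubation 3 h for RhoA, 20 min for Cdc42 and Rac1. Lysates made in glycerol/Tris pH 7.4/NaCl/NP-40/MgCl2/PMSF buffer, spun at 4 °C. Active GTP-bound form pulled down on glutathione-sepharose with GST-Rhotekin (RhoA) or GST-PAK (Cdc42, Rac1) for 1 h at 4 °C. Total and pulled-down protein read by immunoblot with ECL; n = 3.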

[5] = biological target: Cell division control protein 42 homolog (Homo sapiens) (UniProt P60953); assay: Activation of Cdc42 in human diabetic primary keratinocytes at 10 nM after 20 mins by immunoblot method; outline: as §2
[6] = biological target: Ras-related C3 botulinum toxin substrate 1 (Homo sapiens) (UniProt P63000); assay: Activation of Rac1 in human diabetic primary keratinocytes at 10 nM after 20 mins by immunoblot method
Outline: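 Primary keratinocytes from a diabetic adult donor (NHK-d), exposed 20 min. Lysed in glycerol/Tris pH 7.4/NaCl/NP-40/MgCl2/PMSF buffer and cleared at 4 °C. Supernatant incubated 1 h at 4 °C with glutathione-sepharose beads carrying GST-PAK to pull down active GTP-bound Rac1. Blotted on a 13% gel, probed with anti-Rac1 (1:2.000) and detected by ECL; total Rac1 also measured. CNF1 (2 nM) positive control, n = 3.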

Fibroblast [7] = assay: Induction of shape change of actin cytoskeleton in human diabetic primary fibroblasts at 10 nM after 2 hrs by rhodamine phalloidin-staining based fluorescence microscopic analysis; assay type: functional
Fibroblast [8] = assay: Induction of shape change of actin cytoskeleton in human non-diabetic primary fibroblasts at 10 nM after 2 hrs by rhodamine phalloidin-staining based fluorescence microscopic analysis; assay type: functional

Measured: Activity

Sequence of Transforming protein RhoA (Homo sapiens) (P61586 whole entry): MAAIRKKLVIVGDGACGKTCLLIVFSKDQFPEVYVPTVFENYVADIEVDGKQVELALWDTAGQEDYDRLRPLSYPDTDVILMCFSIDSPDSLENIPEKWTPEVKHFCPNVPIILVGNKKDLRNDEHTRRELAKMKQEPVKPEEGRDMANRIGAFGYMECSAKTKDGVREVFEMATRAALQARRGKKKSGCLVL
Sequence of Cell division control protein 42 homolog (Homo sapiens) (P60953 whole entry, looked up): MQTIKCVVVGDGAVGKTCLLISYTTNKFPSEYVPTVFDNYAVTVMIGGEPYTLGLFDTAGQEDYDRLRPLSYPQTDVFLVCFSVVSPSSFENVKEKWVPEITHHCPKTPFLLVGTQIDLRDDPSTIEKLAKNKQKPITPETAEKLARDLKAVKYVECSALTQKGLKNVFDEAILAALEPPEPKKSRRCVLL

C=C(C)[C@@H]1CC[C@]2(C)CC[C@]3(C)[C@H](CC[C@@H]4[C@@]5(C)CC[C@H](O)C(C)(C)[C@@H]5CC[C@]43C)[C@@H]12
not listed: Fibroblast [7] | Fibroblast [8]
active: all other assays above

C=C(C)[C@@H]1CC[C@]2(C(=O)O)CC[C@]3(C)[C@H](CC[C@@H]4[C@@]5(C)CC[C@H](O)C(C)(C)[C@@H]5CC[C@]43C)[C@@H]12
active: Fibroblast [7] | Fibroblast [8]
